ChEMBL document CHEMBL4028867, “Design, Synthesis, and Characterization of N-Oxide-Containing Heterocycles with in Vivo Sterilizing Antitubercular Activity” (J Med Chem, 2017)
Values after ≈ are worked out from the molar mass of the structure shown. Active and inactive are the calls of the source. No cut-off for these calls is given here.

How the values were obtained:
[1] = tested on: Mycobacterium tuberculosis; assay: Antitubercular activity against replicating stage Mycobacterium tuberculosis H37Rv ATCC 27294 after 7 days by Resazurin microtiter assay; assay type: functional; conditions: H37Rv ATCC 27294, 168 h
MRC5 = assay: Cytotoxicity against human MRC5 cells assessed as reduction in cell viability after 24 hrs by fluorescence assay; assay type: cell-based; conditions: MRC5, 24 h
Procedure, shortened: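 MRC-5 human lung fibroblasts; cytotoxicity reported as IC50.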

[2] = Selectivity index, ratio of IC50 for human MRC5 cells to IC50 for replicating stage Mycobacterium tuberculosis H37Rv ATCC 27294; assay type: toxicity; conditions: read-out: Selectivity Index
[3] = n-Octanol/water partition coefficient, log P of the compound by HPLC analysis; assay type: physicochemical
Procedure, shortened: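 Log P from n-octanol/water partition coefficient determined by HPLC method.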

[4] = tested on: Mycobacterium tuberculosis; assay: Antitubercular activity against dormant stage Mycobacterium tuberculosis H37Rv ATCC 27294 incubated for 10 days in anaerobic condition followed by incubation for 28 hrs in ambient gaseous condition measured after day 11 by two fold serial dilution assay; assay type: functional
Staphylococcus aureus = assay: Antimicrobial activity against Staphylococcus aureus ATCC 29213 at 200 uM incubated for 16 hrs; assay type: functional
Escherichia coli = assay: Antimicrobial activity against Escherichia coli ATCC 25922 at 200 uM incubated for 16 hrs; assay type: functional
Candida albicans = assay: Antimicrobial activity against Candida albicans ATCC 10231 at 200 uM incubated for 48 hrs; assay type: functional
[5] = tested on: Mycobacterium tuberculosis; assay: Antitubercular activity against Mycobacterium tuberculosis H37Rv ATCC 27294 under normal pH 6.8 condition; assay type: functional
[6] = tested on: Mycobacterium tuberculosis; assay: Growth inhibition of Mycobacterium tuberculosis H37Rv exposed to plasma from BALB/c mouse treated with 20 mg/kg, po administered through microemulsion vehicle as single oral dose per gavage after 4 hrs by Resazurin microtiter assay; assay type: functional; conditions: read-out: GI
Procedure, shortened: (§1)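 The microemulsion was 10% cholesterol, 10% phosphatidylcholine/sodium oleate/polyoxyl 40 hydrogenated castor oil (3:6:8) and 80% phosphate buffer pH 7.4. Plasma taken at 0.3, 1, 2 or 4 h was tested by REMA for % Mtb growth inhibition, and plasma level was estimated against the in-vitro REMA MIC.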

[7] = tested on: Mycobacterium tuberculosis; assay: Growth inhibition of Mycobacterium tuberculosis H37Rv exposed to plasma from BALB/c mouse treated with 20 mg/kg, po administered through microemulsion vehicle as single oral dose per gavage after 2 hrs by Resazurin microtiter assay; assay type: functional; conditions: read-out: GI; procedure, shortened: as §1
[8] = tested on: Mycobacterium tuberculosis; assay: Growth inhibition of Mycobacterium tuberculosis H37Rv exposed to plasma from BALB/c mouse treated with 20 mg/kg, po administered through microemulsion vehicle as single oral dose per gavage after 1 hr by Resazurin microtiter assay; assay type: functional; conditions: read-out: GI; procedure, shortened: as §1
[9] = tested on: Mycobacterium tuberculosis; assay: Growth inhibition of Mycobacterium tuberculosis H37Rv exposed to plasma from BALB/c mouse treated with 20 mg/kg, po administered through microemulsion vehicle as single oral dose per gavage after 0.3 hrs by Resazurin microtiter assay; assay type: functional; conditions: read-out: GI; procedure, shortened: as §1
[10] = tested on: Mycobacterium tuberculosis; assay: Antitubercular activity against Mycobacterium tuberculosis H37Rv ATCC 27294 under acidic pH 6 condition; assay type: functional
[11] = tested on: Mycobacterium tuberculosis; assay: Growth inhibition of Mycobacterium tuberculosis H37Rv exposed to plasma from BALB/c mouse treated with 20 mg/kg, po administered through carboxymethylcellulose vehicle as single oral dose per gavage after 0.3 hrs by Resazurin microtiter assay; assay type: functional; conditions: read-out: GI; procedure, shortened: as §1
[12] = tested on: Mycobacterium tuberculosis; assay: Growth inhibition of Mycobacterium tuberculosis H37Rv exposed to plasma from BALB/c mouse treated with 20 mg/kg, po administered through carboxymethylcellulose vehicle as single oral dose per gavage after 1 hr by Resazurin microtiter assay; assay type: functional; conditions: read-out: GI; procedure, shortened: as §1
[13] = tested on: Mycobacterium tuberculosis; assay: Growth inhibition of Mycobacterium tuberculosis H37Rv exposed to plasma from BALB/c mouse treated with 20 mg/kg, po administered through carboxymethylcellulose vehicle as single oral dose per gavage after 2 hrs by Resazurin microtiter assay; assay type: functional; conditions: read-out: GI; procedure, shortened: as §1
[14] = tested on: Mycobacterium tuberculosis; assay: Growth inhibition of Mycobacterium tuberculosis H37Rv exposed to plasma from BALB/c mouse treated with 20 mg/kg, po administered through carboxymethylcellulose vehicle as single oral dose per gavage after 4 hrs by Resazurin microtiter assay; assay type: functional; conditions: read-out: GI; procedure, shortened: as §1

Row | Structure (SMILES) | MIC90 [1] [µM] | IC50 (MRC5) [µM] | selectivity ratio [2] | logP [3] | also measured
1 | N#Cc1c(-c2ccc(OC(F)(F)F)cc2)[n+]([O-])c2ccc(C3OCCO3)cc2[n+]1[O-] | 15.4 (≈ 6.46 µg/mL) | 66.8 | 4.3 | 2.2 | –
2 | O=C(N/N=C/c1ccc2no[n+]([O-])c2c1)c1cccc(O)c1 | > 62 | – | – | 1.2 | –
3 | N#Cc1c(-c2ccccc2)[n+]([O-])c2ccc(C3OCCO3)cc2[n+]1[O-] | 30.8 (≈ 10.3 µg/mL) | 31.9 | 0.9 | 0.7 | –
4 | Cc1ccc(-c2c(C#N)[n+]([O-])c3cc(C4OCCO4)ccc3[n+]2[O-])cc1 | 16.5 (≈ 5.76 µg/mL) | 17.2 | 1.1 | 1.6 | –
5 | N#Cc1c(-c2ccc(F)cc2)[n+]([O-])c2ccc(C3OCCO3)cc2[n+]1[O-] | 24.3 (≈ 8.59 µg/mL) | 21.8 | 0.9 | 1.3 | –
6 | NC(=O)c1c(COc2ccccc2/C=N/NC(=O)c2ccncc2)no[n+]1[O-] | 0.42 (≈ 0.161 µg/mL) | 854 | 2030 | 1.3 | MIC90 [4]: 7.72 µM (≈ 2.95 µg/mL)
7 | O=C(N/N=C/c1ccc2no[n+]([O-])c2c1)c1ccc([N+](=O)[O-])cc1 | 5.29 (≈ 1.73 µg/mL) | – | – | 0.9 | Activity (Staphylococcus aureus): inactive; Activity (Escherichia coli): inactive; Activity (Candida albicans): inactive
8 | NC(=O)c1c(COc2ccc(/C=N/NC(=O)c3ccncc3)cc2)no[n+]1[O-] | 0.43 (≈ 0.164 µg/mL) | 1160 | 2700 | 1.3 | MIC90 [4]: 2.04 µM (≈ 0.78 µg/mL)
9 | N#Cc1c(-c2ccc(Cl)cc2)[n+]([O-])c2ccc(C3OCCO3)cc2[n+]1[O-] | 16.2 (≈ 5.99 µg/mL) | 12.6 | 0.8 | 1.8 | –
10 | Nc1ccccc1C(=O)N/N=C/c1ccc2no[n+]([O-])c2c1 | 12.3 (≈ 3.66 µg/mL) | 122 | 9.9 | 2 | –
11 | O=C(N/N=C/c1ccc2no[n+]([O-])c2c1)c1ccccc1 | 8.3 (≈ 2.34 µg/mL) | 130 | 15.6 | 2.2 | –
12 | O=C(N/N=C/c1ccc2no[n+]([O-])c2c1)c1ccccc1O | > 62 | – | – | 1.3 | –
13 | Nc1cccc(C(=O)N/N=C/c2ccc3no[n+]([O-])c3c2)c1 | 17.8 (≈ 5.29 µg/mL) | 82.1 | 4.6 | 1.4 | –
14 | Nc1ccc(C(=O)N/N=C/c2ccc3no[n+]([O-])c3c2)cc1 | 10.7 (≈ 3.17 µg/mL) | 841 | 78.9 | 1.2 | MIC90 [4]: > 10 µM; Activity (Staphylococcus aureus): inactive; Activity (Escherichia coli): inactive; Activity (Candida albicans): inactive
15 | N#Cc1c(-c2ccco2)[n+]([O-])c2ccc(C3OCCO3)cc2[n+]1[O-] | 5.2 (≈ 1.69 µg/mL) | 35.7 | 6.8 | 2 | –
16 | NNC(=O)c1ccncc1 [ISONIAZID] | 0.1 (≈ 0.0137 µg/mL) | – | – | – | MIC90 [4]: 1.11 µM (≈ 0.152 µg/mL)
17 | O=C(N/N=C/c1ccc2no[n+]([O-])c2c1)c1ccc(O)cc1 | > 62 | – | – | 1.2 | Activity (Staphylococcus aureus): inactive; Activity (Escherichia coli): inactive; Activity (Candida albicans): inactive
18 | CC(C)(C)c1ccc(C(=O)N/N=C/c2ccc3no[n+]([O-])c3c2)cc1 | 3.9 (≈ 1.32 µg/mL) | 25.2 | 6.3 | 3.8 | –
19 | NC(=O)c1c(COc2cccc(/C=N/NC(=O)c3ccncc3)c2)no[n+]1[O-] | 0.4 (≈ 0.153 µg/mL) | 1280 | 3200 | 1.3 | MIC90 [4]: 4.2 µM (≈ 1.61 µg/mL)
20 | COc1ccc(-c2c(C#N)[n+]([O-])c3cc(C4OCCO4)ccc3[n+]2[O-])cc1 | 12 (≈ 4.38 µg/mL) | 15 | 1.2 | 1.4 | –
21 | CO[C@H]1/C=C/O[C@@]2(C)Oc3c(C)c(O)c4c(O)c(c(/C=N/N5CCN(C)CC5)c(O)c4c3C2=O)NC(=O)/C(C)=C\C=C\[C@H](C)[C@H](O)[C@@H](C)[C@@H](O)[C@@H](C)[C@H](OC(C)=O)[C@@H]1C [RIFAMPIN] | – | – | – | – | MIC90 [5]: 0.05 µM (≈ 0.0411 µg/mL); inhibition in vivo at 20 mg/kg [6]: 91%; inhibition in vivo at 20 mg/kg [7]: 76.3%; inhibition in vivo at 20 mg/kg [8]: 63%; inhibition in vivo at 20 mg/kg [9]: 66.3%; MIC90 [10]: 0.02 µM (≈ 0.0165 µg/mL); inhibition in vivo at 20 mg/kg [11]: 73.7%; inhibition in vivo at 20 mg/kg [12]: 84%; inhibition in vivo at 20 mg/kg [13]: 62.3%; inhibition in vivo at 20 mg/kg [14]: 68%
22 | N#Cc1c(-c2ccccc2)[n+]([O-])c2ccc(/C=N/NC(=O)c3ccncc3)cc2[n+]1[O-] | 39.7 (≈ 16.3 µg/mL) | 21 | 0.5 | 1 | –
23 | N#Cc1c(-c2cccs2)[n+]([O-])c2ccc(C3OCCO3)cc2[n+]1[O-] | 12.1 (≈ 4.13 µg/mL) | 17.3 | 1.4 | 1.9 | –
